The source made the active and inactive calls. The calls are words filed in the database; no cut-off is given here.
Columns and labels:
[1] = target: Acyl-CoA (8-3)-desaturase (Rattus norvegicus) (UniProt Q920R3); assay: Inhibition of delta5 desaturase in Sprague-Dawley rat liver microsome at 10 uM; assay type: microsomes
[2] = Half life in Lewis rat at 3 mg/kg, iv; assay type: ADME, organism-based; design: dose 3 mg/kg, route intravenous; settings: in vivo
How it was run: (§1)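 Lewis rats, IV 3 mg/kg and PO 10 mg/kg unless otherwise stated (some at PO 5 mg/kg, IV 1 mg/kg, or IV 1/PO 2 mg/kg). At least two rats IV, three rats PO, averaged. Plasma t1/2 (h), AUC 0–∞ (μM·h), Vss (L/kg), clearance ((L/h)/kg), Cmax (μM), Tmax (h), oral bioavailability (%).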

[3] = Apparent permeability from apical to basolateral side in human Caco2 cells; assay type: ADME, cell-based; settings: Caco-2
How it was run: (§2)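 Caco-2 monolayers; apparent permeability a-to-b and b-to-a reported in 10⁻⁶ cm/s.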

[4] = target: Acyl-CoA 6-desaturase (Rattus norvegicus) (UniProt Q9Z122); assay: Inhibition of delta6 desaturase in Sprague-Dawley rat liver microsome using cis,cis-9,12-octadecadienoic acid substrate at 10 uM
Acyl-CoA 6-desaturase (Rattus norvegicus), sequence (Q9Z122 whole entry, looked up): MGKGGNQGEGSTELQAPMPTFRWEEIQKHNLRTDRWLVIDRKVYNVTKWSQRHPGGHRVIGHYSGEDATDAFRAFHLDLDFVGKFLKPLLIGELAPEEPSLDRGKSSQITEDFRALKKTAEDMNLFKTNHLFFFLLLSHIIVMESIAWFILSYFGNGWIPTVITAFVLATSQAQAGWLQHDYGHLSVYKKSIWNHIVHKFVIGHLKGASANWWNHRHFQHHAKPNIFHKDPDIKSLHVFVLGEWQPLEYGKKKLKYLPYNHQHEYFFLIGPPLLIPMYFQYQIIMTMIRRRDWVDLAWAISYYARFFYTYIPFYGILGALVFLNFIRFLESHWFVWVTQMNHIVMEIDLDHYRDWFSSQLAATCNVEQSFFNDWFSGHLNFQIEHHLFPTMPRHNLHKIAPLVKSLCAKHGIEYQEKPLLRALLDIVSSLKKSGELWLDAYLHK

[5] = Apparent permeability from basolateral to apical side in human Caco2 cells; assay type: ADME, cell-based; settings: Caco-2; how it was run: as §2
[6] = Oral bioavailability in Lewis rat at 10 mg/kg; assay type: ADME, organism-based; settings: in vivo; how it was run: as §1
[7] = tested on: Rattus norvegicus; assay: In vivo inhibition of SCD1 in Lewis rat liver microsome at 15 mg/kg, ip administered qd for 2 days; assay type: functional; settings: 48 h, route intraperitoneal
How it was run: (§3)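 Lewis rats fed high-carbohydrate diet for one week, fasted 4 h, then dosed orally (0.1–1 mg/kg in 0.2% Tween 20/1% CMC; n = 4), killed 4 h later; ip arm 15 mg/kg once daily for two days. Liver microsomes prepared, SCD1 activity measured by tritiated water release from [9,10-3H]stearoyl-CoA. Mean ± SD of at least four rats.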

[8] = Cmax in Lewis rat at 10 mg/kg, po; assay type: ADME, organism-based; design: dose 10 mg/kg, route oral; settings: in vivo; how it was run: as §1
[9] = target: T1, Acyl-CoA desaturase 1 (Mus musculus, UniProt P13516); assay: Inhibition of SCD1 in ICR mouse liver microsome using [9,10 3H]- stearoyl-Coenzyme A substrate assessed as decreased production of tritiated water after 20 min by scintillation counting analysis
T1 sequence (P13516 whole entry): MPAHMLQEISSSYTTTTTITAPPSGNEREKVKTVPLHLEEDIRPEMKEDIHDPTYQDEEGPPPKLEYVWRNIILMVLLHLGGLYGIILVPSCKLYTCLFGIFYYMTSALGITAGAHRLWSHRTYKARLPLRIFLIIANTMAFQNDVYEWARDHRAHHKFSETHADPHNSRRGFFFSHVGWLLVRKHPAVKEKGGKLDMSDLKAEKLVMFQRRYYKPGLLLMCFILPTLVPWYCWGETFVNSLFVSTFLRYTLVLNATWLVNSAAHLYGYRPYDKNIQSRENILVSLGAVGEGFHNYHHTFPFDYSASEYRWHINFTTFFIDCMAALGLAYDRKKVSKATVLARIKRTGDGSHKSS

[10] = Volume of distribution at steady state in Lewis rat at 3 mg/kg, iv; assay type: ADME, organism-based; design: dose 3 mg/kg, route intravenous; settings: in vivo, read-out: Vdss; how it was run: as §1
[11] = Tmax in Lewis rat at 10 mg/kg, po; assay type: ADME, organism-based; design: dose 10 mg/kg, route oral; settings: in vivo; how it was run: as §1
[12] = Clearance in Lewis rat at 3 mg/kg, iv; assay type: ADME, organism-based; design: dose 3 mg/kg, route intravenous; settings: in vivo; how it was run: as §1
[13] = Metabolic stability in rat liver microsome after 30 mins by LC/MS/MS analysis; assay type: ADME; settings: liver microsomes, read-out: Stability
How it was run: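 Compound incubated 30 min with rat liver microsomes; percent parent remaining by LC/MS/MS.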

[14] = Half life in Lewis rat at 1 mg/kg, iv; assay type: ADME, organism-based; design: dose 1 mg/kg, route intravenous; settings: in vivo; how it was run: as §1
[15] = Oral bioavailability in Lewis rat at 2 mg/kg; assay type: ADME, organism-based; settings: in vivo; how it was run: as §1
[16] = AUC (0 to infinity) in Lewis rat at 2 mg/kg, po; assay type: ADME, organism-based; design: time infinity, dose 2 mg/kg, route oral; settings: plasma; how it was run: as §1
[17] = AUC (0 to infinity) in Lewis rat at 1 mg/kg, iv; assay type: ADME, organism-based; design: time infinity, dose 1 mg/kg, route intravenous; settings: plasma; how it was run: as §1
[18] = Cmax in Lewis rat at 2 mg/kg, po; assay type: ADME, organism-based; design: dose 2 mg/kg, route oral; settings: in vivo; how it was run: as §1
[19] = Clearance in Lewis rat at 1 mg/kg, iv; assay type: ADME, organism-based; design: dose 1 mg/kg, route intravenous; settings: in vivo; how it was run: as §1
[20] = Volume of distribution at steady state in Lewis rat at 1 mg/kg, iv; assay type: ADME, organism-based; design: dose 1 mg/kg, route intravenous; settings: in vivo, read-out: Vdss; how it was run: as §1
[21] = Tmax in Lewis rat at 2 mg/kg, po; assay type: ADME, organism-based; design: dose 2 mg/kg, route oral; settings: in vivo; how it was run: as §1
[22] = target: T2, Stearoyl-CoA desaturase (Homo sapiens, UniProt O00767); assay: Inhibition of SCD1 in human HepG2 cells using [14C]-stearate substrate assessed as decreased production of [14C]-oleic acid after 24 hrs; assay type: cell-based
T2 sequence (O00767 whole entry): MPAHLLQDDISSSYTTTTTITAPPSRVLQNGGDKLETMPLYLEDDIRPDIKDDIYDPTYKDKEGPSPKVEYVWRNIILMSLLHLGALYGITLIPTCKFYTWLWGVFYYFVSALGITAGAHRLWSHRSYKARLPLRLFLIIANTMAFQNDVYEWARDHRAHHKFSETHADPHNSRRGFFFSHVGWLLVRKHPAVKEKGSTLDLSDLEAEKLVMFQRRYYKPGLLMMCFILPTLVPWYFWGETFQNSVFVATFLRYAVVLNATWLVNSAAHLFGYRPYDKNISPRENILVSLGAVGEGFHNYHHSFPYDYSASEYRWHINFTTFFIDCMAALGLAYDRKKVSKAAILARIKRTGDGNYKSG

[23] = tested on: Rattus norvegicus; assay: Antiobesity activity in Zucker-Fatty rat assessed as reduction in lean mass at 1 mg/kg, po bid administered for 15 weeks; assay type: functional, organism-based; design: dose 1 mg/kg
How it was run: (§4)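 Male Zucker fa/fa rats, 20 weeks old, chow ad libitum, 24 per group. Dosed orally twice daily (10 a.m., 4 p.m.) at 1 mg/kg for 15 weeks, suspended in 1% CMC/0.1% Tween 20/10% propylene glycol/water; vehicle controls. Body weight taken daily, change from day 0 over 12 weeks. At end: epididymal, retroperitoneal and mesenteric fat pads weighed; DEXA of carcass BMC, lean and fat mass; fat % = FM/(BMC+LM+FM); n = 12, mean ± SEM.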

[24] = tested on: Rattus norvegicus; assay: In vivo inhibition of SCD1 in Zucker-Fatty rat assessed as reduction of C16 plasma desaturation index at 1 mg/kg, po bid administered for 15 weeks; assay type: functional; settings: 2520 h
How it was run: (§5)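 Plasma from Zucker fatty rats after 15 weeks oral 1 mg/kg twice daily. Lipids extracted by modified Folch, classes separated by TLC, hydrolyzed, derivatized and analyzed by GC against an internal standard. Desaturation index is the […] ratio for C16 and C18; n = 12, mean ± SEM.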

[25] = tested on: Rattus norvegicus; assay: Antiobesity activity in Zucker-Fatty rat assessed as reduction in combined visceral fat weight at 1 mg/kg, po bid administered for 15 weeks relative to vehicle-treated control; assay type: functional; design: scale not given: the % may be the effect or the level left; how it was run: as §4
[26] = tested on: Rattus norvegicus; assay: Antiobesity activity in Zucker-Fatty rat assessed as reduction in body fat percentage at 1 mg/kg, po bid administered for 15 weeks relative to vehicle-treated control; assay type: functional; design: scale not given: the % may be the effect or the level left; how it was run: as §4
[27] = tested on: Rattus norvegicus; assay: Antiobesity activity in Zucker-Fatty rat assessed as reduction in total body weight at 1 mg/kg, po bid administered upto 12 weeks relative to vehicle-treated control; assay type: functional; design: scale not given: the % may be the effect or the level left; how it was run: as §4
[28] = tested on: Rattus norvegicus; assay: In vivo inhibition of SCD1 in po dosed Lewis rat liver microsome after 4 hrs; assay type: functional; how it was run: as §3
[29] = tested on: Rattus norvegicus; assay: Antiobesity activity in Zucker-Fatty rat assessed as reduction in fat mass at 1 mg/kg, po bid administered for 15 weeks; assay type: functional; design: scale not given: the % may be the effect or the level left; how it was run: as §4
[30] = tested on: Rattus norvegicus; assay: In vivo inhibition of SCD1 in po dosed Lewis rat liver microsome at 0.1 to 1 mg/kg after 4 hrs; assay type: functional, organism-based; how it was run: as §3
[31] = tested on: Rattus norvegicus; assay: In vivo inhibition of SCD1 in Zucker-Fatty rat assessed as reduction of C18 plasma desaturation index at 1 mg/kg, po bid administered for 15 weeks; assay type: functional; settings: 2520 h; how it was run: as §5
[32] = tested on: Rattus norvegicus; assay: Antiobesity activity in Zucker-Fatty rat assessed as reduction in bone mineral content at 1 mg/kg, po bid administered for 15 weeks; assay type: functional, organism-based; design: dose 1 mg/kg; how it was run: as §4

Acyl-CoA (8-3)-desaturase (Rattus norvegicus), sequence (Q920R3 whole entry, looked up): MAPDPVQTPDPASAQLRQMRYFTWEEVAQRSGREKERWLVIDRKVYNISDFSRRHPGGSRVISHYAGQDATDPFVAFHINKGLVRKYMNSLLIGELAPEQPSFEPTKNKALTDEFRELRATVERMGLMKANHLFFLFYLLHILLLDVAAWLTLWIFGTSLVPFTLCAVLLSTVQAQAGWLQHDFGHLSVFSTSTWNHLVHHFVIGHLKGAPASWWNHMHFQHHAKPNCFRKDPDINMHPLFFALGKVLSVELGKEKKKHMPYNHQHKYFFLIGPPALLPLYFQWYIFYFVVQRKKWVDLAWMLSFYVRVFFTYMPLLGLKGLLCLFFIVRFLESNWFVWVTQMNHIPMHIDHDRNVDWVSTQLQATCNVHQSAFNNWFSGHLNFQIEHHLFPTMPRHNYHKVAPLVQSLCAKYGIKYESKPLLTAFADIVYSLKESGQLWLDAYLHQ

Row | Compound | inhibition [1] | Papp A→B [3] | inhibition [4] | Papp B→A [5] | bioavailability [6] | Cmax [8] | IC50 [9] | Tmax [11] | remaining at 0.5 h [13] | half-life [14] | clearance [19] | Vd [20] | IC50 [22] | inhibition in vivo at 15 mg/kg [7] | further results
1 | O=C(Nc1nc2ccccc2[nH]1)c1ccc(N2CCN(C(=O)c3ccccc3C(F)(F)F)CC2)nn1 | inactive | 25 ×10⁻⁶ cm/s | inactive | 23 ×10⁻⁶ cm/s |  |  | 11 nM |  | 92% | 1.1 h | 21.7 mL/min/kg | 1.8 L/kg |  | < 30% | bioavailability [15]: 19%; AUC(0-inf) [16]: 0.6 µM·h; AUC(0-inf) [17]: 1.6 µM·h; Cmax [18]: 70 nM; Tmax [21]: 0.5 h
2 | O=C(NCCC1CC1)c1ccc(N2CCN(C(=O)c3ccoc3C(F)(F)F)CC2)nn1 | inactive |  | inactive |  |  |  |  |  |  |  |  |  | 290 nM |  | 
3 | O=C(NCCC1CC1)c1ccc(N2CCN(C(=O)c3cc(F)ccc3Cl)CC2)nn1 | inactive | 28 ×10⁻⁶ cm/s | inactive | 29 ×10⁻⁶ cm/s |  |  | 62 nM |  | 66% |  |  |  | 192 nM |  | 
4 | O=C(NCCC1CC1)c1ccc(N2CCN(C(=O)c3cc(F)ccc3C(F)(F)F)CC2)nn1 | inactive | 30 ×10⁻⁶ cm/s | inactive | 30 ×10⁻⁶ cm/s | 49% | 900 nM | 14 nM | 3.3 h | 74% | 1.6 h | 21.7 mL/min/kg | 2.7 L/kg |  | > 60% | Activity [23]: inactive; inhibition in vivo at 1 mg/kg [24]: 73%; Activity [25]: 24%; Activity [26]: 9%; Activity [27]: 36%; ED50 [28]: 0.8 mg/kg; Activity [29]: 20%; inhibition [30]: Dose-dependent effect; inhibition in vivo at 1 mg/kg [31]: 61%; Activity [32]: inactive

The next lines start with results.

Row | inhibition [1] | Papp A→B [3] | inhibition [4] | Papp B→A [5] | bioavailability [6] | Cmax [8] | IC50 [9] | Tmax [11] | remaining at 0.5 h [13] | half-life [14] | clearance [19] | Vd [20] | IC50 [22] | Compound | inhibition in vivo at 15 mg/kg [7] | further results
5 | inactive | 32 ×10⁻⁶ cm/s | inactive | 30 ×10⁻⁶ cm/s | 30% | 500 nM | 12 nM | 2.3 h | 69% |  |  |  |  | O=C(NCCC1CC1)c1ccc(N2CCN(C(=O)c3cc(Cl)ccc3C(F)(F)F)CC2)nn1 | > 60% | half-life [2]: 1.8 h; Vd [10]: 1.6 L/kg; clearance [12]: 14.3 mL/min/kg
6 | inactive |  | inactive |  |  |  | 34 nM |  |  |  |  |  | 101 nM | O=C(NCCC1CC1)c1ccc(N2CCN(C(=O)c3cc(Cl)ccc3Cl)CC2)nn1 |  | 
